# Reference: ChEMBL document CHEMBL2146370, “Newly synthesized bis-benzimidazole derivatives exerting anti-tumor activity through induction of apoptosis and autophagy” (Bioorg Med Chem Lett, 2012)
# pIC50: −log10 of the molar value. Active and inactive are the calls of the source. No cut-off for these calls is given here.
# What was measured:
# [1] = Cytotoxicity against human PBMC cells assessed as cell viability at 5 uM after 48 hrs by MTT assay; assay type: cell-based; settings: read-out: Activity
# Summary of the method: (§1)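 PBMC from three healthy adult volunteers, seeded at 5 × 10^5 cells/well in 96-well plates; cultured with various doses of test agent for 12, 24, 48 and 72 h; viability read out; n=3, mean ± SD; significance p < 0.05.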
# [2] = Cytotoxicity against human PBMC cells assessed as cell viability at 5 uM after 24 hrs by MTT assay; assay type: cell-based; settings: read-out: Activity; summary of the method: as §1
# [3] = system: HeLa; experiment: Cytotoxicity against human HeLa cells after 72 hrs by MTT assay; assay type: functional, cell-based
# Summary of the method: (§2)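 MTT assay in HeLa, HL60 and U937 cancer lines. IC50 in µM is the mean ± SD of three independent experiments. 5-Fluorouracil and paclitaxel served as positive controls.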
# [4] = system: U-937; experiment: Cytotoxicity against human U937 cells after 72 hrs by MTT assay; assay type: functional, cell-based; settings: U-937, 72 h; summary of the method: as §2
# [5] = system: HL-60; experiment: Cytotoxicity against human HL60 cells after 72 hrs by MTT assay; assay type: functional, cell-based; settings: HL-60, 72 h; summary of the method: as §2
# [6] = Cytotoxicity against human PBMC cells assessed as cell viability at 5 uM after 12 hrs by MTT assay; assay type: cell-based; settings: read-out: Activity; summary of the method: as §1
# [7] = Cytotoxicity against human PBMC cells assessed as cell viability at 5 uM after 72 hrs by MTT assay; assay type: cell-based; settings: read-out: Activity; summary of the method: as §1
# [8] = system: HL-60; experiment: Induction of apoptosis in human HL60 cells assessed as non-adherent dead cell at 0.5 uM after 48 hrs by phase contrast microscopy; assay type: functional, cell-based
# Summary of the method: (§3)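 HL60 cells were cultured with 0.5 µM for 24, 48 and 72 h. Morphology was compared with untreated control cells by microscopy.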
# [9] = system: HL-60; experiment: Cell cycle arrest in human HL60 cells assessed as accumulation at sub-G1 phase after 48 hrs by PI-based flow cytometry analysis ( Rvb = 1.73 +/-0.08 %); assay type: functional
# Summary of the method: (§4)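 HL60 cells exposed to 0.5 µM for 24, 48 and 72 h alongside untreated controls. Apoptosis was quantified by flow cytometry as the subG1 fraction.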
# [10] = system: HL-60; experiment: Induction of apoptosis in human HL60 cells assessed as round cell with shrunken nuclei at 0.5 uM after 48 hrs by phase contrast microscopy; assay type: functional, cell-based; summary of the method: as §3
# [11] = system: PBMC; experiment: Cytotoxicity against human PBMC cells assessed as cell viability at 160 uM after 24 to 72 hrs by MTT assay; assay type: cell-based
# Summary of the method: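 PBMC were taken from three healthy adult volunteers and seeded at 5 × 10^5 cells/well. They were cultured 12, 24, 48 and 72 h across a range of concentrations up to 160 µM, with 5-FU for comparison. Viability is mean ± SD, n=3, compared by p < 0.05.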
# [12] = system: HL-60; experiment: Cell cycle arrest in human HL60 cells assessed as accumulation at sub-G1 phase by PI-based flow cytometry analysis; assay type: functional; settings: TDE = time-dependent effect; summary of the method: as §4
# [13] = system: HL-60; experiment: Induction of autophagy in human HL60 cells assessed as increase in LC3-II level at 0.5 umol/L by Western blot analysis; assay type: functional, cell-based; settings: TDE = time-dependent effect
# Summary of the method: (§5)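 HL60 cells were treated with 0.5 µmol L-1 over a time course and analysed by Western blot for Beclin-1 and LC3-I to LC3-II conversion, with β-actin as loading control.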
# [14] = system: HL-60; experiment: Cell cycle arrest in human HL60 cells assessed as accumulation at sub-G1 phase after 72 hrs by PI-based flow cytometry analysis ( Rvb = 1.73 +/-0.08 %); assay type: functional; summary of the method: as §4
# [15] = system: HL-60; experiment: Induction of apoptosis in human HL60 cells assessed as chromatin condensation by acridine orange staining-based fluorescence microscopy; assay type: functional, cell-based
# Summary of the method: (§6)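 HL60 cells were stained with acridine orange and examined under a fluorescence microscope for chromatin condensation and nuclear fragmentation, with control-medium cells as reference.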
# [16] = system: HL-60; experiment: Induction of autophagy in human HL60 cells assessed as formation of autophagic vacuoles at 0.5 umol/L by MDC staining-based flow cytometry; assay type: functional, cell-based; settings: TDE = time-dependent effect
# Summary of the method: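 Autophagic vacuoles were labelled with monodansylcadaverine and viewed by fluorescence microscopy. MDC fluorescence intensity was quantified by flow cytometry after 0.5 µmol L-1 treatment.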
# [17] = system: HL-60; experiment: Induction of autophagy in human HL60 cells at 0.5 umol/L after 48 hrs by MDC staining based flow cytometry (reference value: 2.27 +/- 0.43 %); assay type: functional
# Summary of the method: (§7)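 HL60 cells were treated with 0.5 µmol L-1 for 0, 24, 48 or 72 h, stained with MDC, and fluorescence intensity was analysed by flow cytometry.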
# [18] = system: HL-60; experiment: Induction of apoptosis in human HL60 cells assessed as round in cell shape at 0.5 uM after 24 hrs by phase contrast microscopy; assay type: functional, cell-based; summary of the method: as §3
# [19] = system: HL-60; experiment: Induction of apoptosis in human HL60 cells assessed as membrane blebbing at 0.5 uM after 48 hrs by phase contrast microscopy; assay type: functional, cell-based; summary of the method: as §3
# [20] = system: HL-60; experiment: Induction of autophagy in human HL60 cells at 0.5 umol/L after 72 hrs by MDC staining based flow cytometry (reference value: 2.27 +/- 0.43 %); assay type: functional; summary of the method: as §7
# [21] = system: HL-60; experiment: Induction of apoptosis in human HL60 cells assessed as decrease in number of MDC-positive cells at 0.5 uM after 24 hrs by MDC staining-based fluorescence analysis in presence of 3-MA; assay type: functional, cell-based
# Summary of the method: (§8)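 HL60 cells were treated 24 h with 0.5 µM, with or without 1 mM 3-MA added beforehand. MDC-positive (autophagic) ratio and apoptotic ratio were measured by flow cytometry. Mean ± SD, n = 3.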
# [22] = system: HL-60; experiment: Induction of apoptosis in human HL60 cells assessed as nuclear fragmentation by acridine orange staining-based fluorescence microscopy; assay type: functional, cell-based; summary of the method: as §6
# [23] = system: HL-60; experiment: Induction of autophagy in human HL60 cells assessed as increase in beclin 1 level at 0.5 umol/L by Western blot analysis; assay type: functional, cell-based; settings: TDE = time-dependent effect; summary of the method: as §5
# [24] = system: HL-60; experiment: Cell cycle arrest in human HL60 cells assessed as accumulation at sub-G1 phase after 24 hrs by PI-based flow cytometry analysis ( Rvb = 1.73 +/-0.08 %); assay type: functional; summary of the method: as §4
# [25] = system: HL-60; experiment: Induction of autophagy in human HL60 cells at 0.5 umol/L after 24 hrs by MDC staining based flow cytometry (reference value: 2.27 +/- 0.43 %); assay type: functional; summary of the method: as §7
# [26] = system: HL-60; experiment: Induction of apoptosis in human HL60 cells assessed as decrease in apoptotic ratio at 0.5 uM after 24 hrs by MDC staining-based fluorescence analysis in presence of 3-MA; assay type: functional, cell-based; summary of the method: as §8
# [27] = system: HL-60; experiment: Induction of apoptosis in human HL60 cells assessed as fragmentation of nuclei into apoptotic bodies at 0.5 uM after 48 hrs by phase contrast microscopy; assay type: functional, cell-based; summary of the method: as §3
# [28] = system: HL-60; experiment: Induction of apoptosis in human HL60 cells assessed as retraction of cellular process at 0.5 uM after 24 hrs by phase contrast microscopy; assay type: functional, cell-based; summary of the method: as §3
structure (smiles),measurement,setting,value
O=c1[nH]cc(F)c(=O)[nH]1 [FLUOROURACIL],"viability at 48 h, 5 µM",[1],87%
same,"viability at 24 h, 5 µM",[2],94%
same,pIC50,[3],6.55
same,pIC50,[4],5.97
same,pIC50,[5],7.22
same,"viability at 12 h, 5 µM",[6],98%
same,"viability at 72 h, 5 µM",[7],76%
COc1cc(-c2nc3cc(Oc4ccc5[nH]c(-c6cc(OC)c(OC)c(OC)c6)nc5c4)ccc3[nH]2)cc(OC)c1OC,pIC50,[3],5.03
same,pIC50,[4],5.16
same,pIC50,[5],5.12
c1ccc(-c2nc3cc(Oc4ccc5[nH]c(-c6ccccc6)nc5c4)ccc3[nH]2)cc1,pIC50,[3],4.74
same,pIC50,[4],4.77
same,pIC50,[5],4.78
Clc1ccc(-c2nc3cc(Oc4ccc5[nH]c(-c6ccc(Cl)cc6Cl)nc5c4)ccc3[nH]2)c(Cl)c1,pIC50,[3],4.76
same,pIC50,[4],4.69
same,pIC50,[5],4.80
Fc1ccc(-c2nc3cc(Oc4ccc5[nH]c(-c6ccc(F)cc6)nc5c4)ccc3[nH]2)cc1,pIC50,[3],4.64
same,pIC50,[4],4.65
same,pIC50,[5],4.63
COc1cc(OC)cc(-c2nc3cc(Oc4ccc5[nH]c(-c6cc(OC)cc(OC)c6)nc5c4)ccc3[nH]2)c1,pIC50,[3],5.07
same,pIC50,[4],5.15
same,pIC50,[5],5.20
COc1ccc(-c2nc3cc(Oc4ccc5[nH]c(-c6ccc(OC)cc6)nc5c4)ccc3[nH]2)cc1,Activity,[8],Active
same,Activity,[9],63.02%
same,Activity,[10],Active
same,Activity,[11],Non-toxic
same,"viability at 48 h, 5 µM",[1],88%
same,"viability at 24 h, 5 µM",[2],96%
same,pIC50,[3],5.30
same,Activity,[12],tde
same,Activity,[13],tde
same,Activity,[14],89.61%
same,pIC50,[4],6.24
same,Activity,[15],Active
same,Activity,[16],tde
same,Activity,[17],47.27%
same,Activity,[18],Active
same,Activity,[19],Active
same,Activity,[20],89.65%
same,Activity,[21],Active
same,Activity,[22],Active
same,Activity,[23],tde
same,pIC50,[5],6.25
same,"viability at 12 h, 5 µM",[6],98%
same,Activity,[24],13.8%
same,Activity,[25],9.79%
same,Activity,[26],Active
same,"viability at 72 h, 5 µM",[7],79%
same,Activity,[27],Active
same,Activity,[28],Active
CC(=O)O[C@H]1C(=O)[C@@]2(C)[C@H]([C@H](OC(=O)c3ccccc3)[C@]3(O)C[C@H](OC(=O)[C@H](O)[C@@H](NC(=O)c4ccccc4)c4ccccc4)C(C)=C1C3(C)C)[C@]1(OC(C)=O)CO[C@@H]1C[C@@H]2O [PACLITAXEL],pIC50,[4],8.47
same,pIC50,[5],8.55
COc1cc(-c2nc3cc(Oc4ccc5[nH]c(-c6ccc(O)c(OC)c6)nc5c4)ccc3[nH]2)ccc1O,pIC50,[3],4.97
same,pIC50,[4],5.25
same,pIC50,[5],5.09
CN1CCN(c2ccc3[nH]c(-c4ccc5[nH]c(-c6ccc(O)cc6)nc5c4)nc3c2)CC1 [HOECHST 33258],pIC50,[3],4.29
same,pIC50,[4],4.81
same,pIC50,[5],4.49
Brc1ccc(-c2nc3cc(Oc4ccc5[nH]c(-c6ccc(Br)cc6)nc5c4)ccc3[nH]2)cc1,pIC50,[3],4.69
same,pIC50,[4],4.66
same,pIC50,[5],4.76
